{"data": "Experimental data pooled from the literature", "target": "Casein kinase II subunit alpha (CSNK2A1, Homo sapiens, UniProt P68400)", "note": "Lines come from different studies, so protocols differ."}
{"SMILES": "C[S+]([O-])c1ccc(-c2nc(-c3ccncc3)c(-c3ccc(F)cc3)[nH]2)cc1 (stereo not shown)", "test": "cell-free assay", "setting": "0.5 µM", "endpoint": "remaining signal", "value": "86.2%"}
{"SMILES": "O=C(N1CCS(=O)(=O)CC1)N1C[C@H](c2ccc(OC(F)(F)F)cc2)C[C@H](c2nc(C3CC3)no2)C1", "test": "cell-free assay, competition with immobilised ligand", "setting": "1 µM", "endpoint": "remaining binding", "value": "100%"}
{"SMILES": "CCC1(CC)NC(=O)c2c(c3ccc(Cl)c(Cl)c3n2C)C1C#N (stereo not shown)", "test": "thermal stability, DSF", "setting": "10 µM", "endpoint": "ΔTm", "value": "0 °C"}
{"SMILES": "CCN(CC)c1ccc(C2=NNC(=O)CC2C)cc1[N+](=O)[O-] (stereo not shown)", "test": "enzyme activity, inhibitor", "setting": "10 µM", "endpoint": "remaining activity", "value": "96%"}
{"SMILES": "Nc1ncnc2occ(-c3ccc(NC(=O)Nc4cc(C(F)(F)F)ccc4F)cc3)c12", "test": "enzyme activity, inhibitor", "setting": "20 µM", "endpoint": "remaining activity", "value": "63%"}
{"SMILES": "CN(C)C(=O)Cn1cc(-c2nc([C@@](C)(c3ccc(-c4cnc(N)nc4)cc3)C3CC3)no2)cn1", "test": "cell-free assay, competition with immobilised ligand", "setting": "1 µM", "endpoint": "remaining binding", "value": "88%"}
{"SMILES": "CC(C)(C)c1nc(-c2cccc(NS(=O)(=O)c3c(F)cccc3F)c2F)c(-c2ccnc(N)n2)s1", "test": "enzyme activity, inhibitor, radiometric", "setting": "1 µM", "endpoint": "remaining activity", "value": "85%"}
{"SMILES": "Cc1ccc(C(=O)Nc2ccc(CN3CCN(C)CC3)c(C(F)(F)F)c2)cc1C#Cc1cnc2cccnn12", "test": "enzyme activity, inhibitor", "setting": "23.5 nM", "endpoint": "remaining activity", "value": "98%"}
{"SMILES": "Oc1cccc(-c2nc(N3CCOCC3)c3oc4ncccc4c3n2)c1", "test": "enzyme activity, inhibitor", "setting": "10 µM", "endpoint": "remaining activity", "value": "102%"}
{"SMILES": "Cn1c2c(c3ccc(Cl)c(Cl)c31)C(C#N)C(C)(C)NC2=O (stereo not shown)", "test": "thermal stability, DSF", "setting": "10 µM", "endpoint": "ΔTm", "value": "2.6 °C"}
{"SMILES": "Cc1ccc(Nc2nccc(N(C)c3ccc4c(C)n(C)nc4c3)n2)cc1S(N)(=O)=O", "test": "enzyme activity, inhibitor", "setting": "0.3 µM", "endpoint": "inhibition", "value": "-9%"}
{"SMILES": "Cn1cc(Cl)c2c(Oc3c(F)cc(Nc4cc(Cl)nc(N)n4)cc3F)ccnc21", "test": "cell-free assay, competition with immobilised ligand", "setting": "0.1 µM", "endpoint": "remaining binding", "value": "98%"}
{"SMILES": "N#CCCc1ccc2c(c1)-c1[nH]c3ccc([N+](=O)[O-])cc3c1CC(=O)N2", "test": "cell-free assay", "setting": "0.5 µM", "endpoint": "remaining signal", "value": "91.2%"}
{"SMILES": "O=C(Nc1ccc(Oc2ccc(F)cc2)cc1)N1CCc2ncccc2[C@H]1c1ccc(F)cc1", "test": "cell-free assay, competition with immobilised ligand", "setting": "1 µM", "endpoint": "remaining binding", "value": "99%"}
{"SMILES": "COc1cc(Cl)c(C(=O)N[C@@H](CN[C@H]2CC[C@@H](N)CC2)Cc2ccc(C#N)cc2)cc1-c1ccc(CN[C@H](C)c2ccc(C)cc2)o1", "test": "enzyme activity, inhibitor", "setting": "1 µM", "endpoint": "remaining activity", "value": "104%"}
{"SMILES": "Nc1cnc(N2CCc3cc(S(=O)(=O)Nc4c(F)cc(Cl)cc4F)cc(N4CCCC4=O)c32)nc1", "test": "cell-free assay, competition with immobilised ligand", "setting": "1 µM", "endpoint": "remaining binding", "value": "100%"}
{"SMILES": "Cc1ccc(C(=O)NCc2ccsc2)cc1C#Cc1cn(C(C)C)c2ncnc(N)c12", "test": "enzyme activity, inhibitor", "setting": "1 µM", "endpoint": "activity vs control", "value": "94%"}
{"SMILES": "COc1cc(Nc2cnc(C#N)c(O[C@H](C)CN(C)C)n2)ncc1-c1cnn(C)c1", "test": "enzyme activity, inhibitor, radiometric", "setting": "10 µM", "endpoint": "remaining activity", "value": "87%"}
{"SMILES": "C[C@H](NC(=O)c1cnc2n1[C@](C)(Cc1ccc(C#N)cc1)C(=O)N2c1cc(Cl)c(F)c(Cl)c1)C(=O)NC1(c2ccccn2)CC1", "test": "cell-free assay, competition with immobilised ligand", "setting": "1 µM", "endpoint": "remaining binding", "value": "81%"}
{"SMILES": "COc1cc(/C=C/C(=O)CC(=O)/C=C/c2ccc(O)c(OC)c2)ccc1O", "test": "enzyme activity, inhibitor", "setting": "1 µM", "endpoint": "activity vs control", "value": "106%"}
{"SMILES": "CCN(CC)CCNC(=O)c1c(C)[nH]c(/C=C2\\C(=O)Nc3ccc(F)cc32)c1C", "test": "enzyme activity, inhibitor", "setting": "10 µM", "endpoint": "inhibition", "value": "22%"}
{"SMILES": "C#Cc1cccc(Nc2ncnc3cc(OCCOC)c(OCCOC)cc23)c1", "test": "cell-free assay", "setting": "0.5 µM", "endpoint": "remaining signal", "value": "78.9%"}
{"SMILES": "O=C(Nc1cnc(Oc2ccc(F)cc2)nc1)N1CCc2ncccc2[C@@H]1c1ccc(F)cc1", "test": "cell-free assay, competition with immobilised ligand", "setting": "1 µM", "endpoint": "remaining binding", "value": "93%"}
{"SMILES": "FC(F)c1nc2ccccc2n1-c1nc(N2CCOCC2)nc(N2CCOCC2)n1", "test": "enzyme activity, inhibitor", "setting": "10 µM", "endpoint": "remaining activity", "value": "54%"}
{"SMILES": "C[C@@H]1CN(c2cc(-c3nn(C)c4ccc(OC5(C)CC5)cc34)ncn2)C[C@H](C)O1", "test": "cell-free assay, competition with immobilised ligand", "setting": "1 µM", "endpoint": "remaining binding", "value": "76%"}
{"SMILES": "Cn1c2c(c3ccc(Cl)c(Cl)c31)C(C#N)C1(CCOCC1)NC2=O (stereo not shown)", "test": "thermal stability, DSF", "setting": "10 µM", "endpoint": "ΔTm", "value": "2.1 °C"}
{"SMILES": "Cc1sc(C(=O)NC2COC2)cc1-n1cc(NC(=O)Nc2c(F)cccc2Cl)cn1", "test": "enzyme activity, inhibitor", "setting": "10 µM", "endpoint": "remaining activity", "value": "97%"}
{"SMILES": "Cn1c2c(Cl)c(Cl)ccc2c2cc(N)[nH]c(=O)c21", "test": "thermal stability, DSF", "setting": "10 µM", "endpoint": "ΔTm", "value": "2.8 °C"}
{"SMILES": "Nc1nc(NC2CCCCC2)sc1C(=O)c1ccccc1", "test": "enzyme activity, inhibitor", "setting": "10 µM", "endpoint": "remaining activity", "value": "114%"}
{"SMILES": "Cn1c2c(c3ccc(Cl)c(Cl)c31)C(C#N)C1(CCCCC1)NC2=O (racemic)", "test": "thermal stability, DSF", "setting": "10 µM", "endpoint": "ΔTm", "value": "0.7 °C"}
{"SMILES": "COc1cc2ncnc(Nc3ccc(Oc4ccccc4)c(C)c3C)c2cc1OC", "test": "enzyme activity, inhibitor", "setting": "1 µM", "endpoint": "inhibition", "value": "5%"}
